Columns and labels:
Format in all cases: functional, Homo sapiens
[1] = test system: KB 3-1; assay: Cytotoxicity against KB-3-1 cells was determined when administered at 1 ug/mL
In short: (§1)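 Parental KB-3-1 cells grown in RPMI 1640 with glutamine, kanamycin and 10% newborn calf serum. 10,000 cells per well were preincubated 24 h at 37 °C in 5% CO2. The test sample was then added alone and incubated 48 h. MTT was added for 3 h, and the formazan was extracted with DMSO before the colorimetric read.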

[2] = test system: KB 3-1; assay: Cytotoxicity against KB-3-1 cells was determined when administered at 10 ug/mL; in short: as §1
[3] = test system: KB 3-1; assay: Cytotoxicity against KB-3-1 cells was determined when administered at 3 ug/mL; in short: as §1
[4] = test system: KB; assay: Percentage inhibition of growth against KB-C2 cells in the presence of colchicine(0.1 ug/mL) was determined when administered at 3 ug/mL
In short: (§2)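 Multidrug-resistant KB-C2 cells were selected from KB-3-1 and kept in colchicine-containing RPMI 1640 with glutamine, kanamycin and 10% newborn calf serum. 10,000 cells per well were preincubated 24 h at 37 °C in 5% CO2. Colchicine plus the test sample were added together and incubated 48 h. Growth was read by MTT (3 h), with the formazan extracted in DMSO.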

[5] = test system: KB; assay: Percentage inhibition of growth against KB-C2 cells in the presence of colchicine(0.1 ug/mL) was determined when administered at 1 ug/mL; in short: as §2
[6] = test system: KB; assay: Percentage inhibition of growth against KB-C2 cells in the presence of colchicine(0.1 ug/mL) was determined when administered at 10 ug/mL; in short: as §2
[7] = test system: KB; assay: Percentage inhibition of growth against KB-C2 cells in the presence of colchicine (0.1 ug/mL) was determined when administered at 3 ug/mL; in short: as §2

Row | Compound | Growth inhibition [1] [%] | Growth inhibition [2] [%] | Growth inhibition [3] [%] | Growth inhibition [4] [%] | Growth inhibition [5] [%] | Growth inhibition [6] [%] | Growth inhibition [7] [%]
1 | CC(C)CC(=O)OC[C@H]1O[C@H](O[C@]2(COC(=O)CC(C)C)O[C@H](COC(=O)CC(C)C)[C@@H](OC(=O)CC(C)C)[C@@H]2OC(=O)CC(C)C)[C@H](OC(=O)CC(C)C)[C@@H](O)[C@@H]1O | 18 | 93 | 16 | 60 | 23 | 92 | –
2 | CC(C)CC(=O)OC[C@H]1O[C@@](COC(=O)CC(C)C)(O[C@H]2O[C@H](CO)[C@@H](OC(=O)CC(C)C)[C@H](O)[C@H]2OC(=O)CC(C)C)[C@@H](OC(=O)CC(C)C)[C@@H]1OC(=O)CC(C)C | 2 | 40 | 10 | 79 | 39 | 88 | –
3 | CC(C)CC(=O)OC[C@H]1O[C@@](COC(=O)CC(C)C)(O[C@H]2O[C@H](CO)[C@@H](O)[C@H](O)[C@H]2OC(=O)CC(C)C)[C@@H](OC(=O)CC(C)C)[C@@H]1OC(=O)CC(C)C | 10 | 92 | 21 | 76 | 40 | 93 | –
4 | CC(C)CC(=O)OC[C@H]1O[C@@](COC(=O)CC(C)C)(O[C@H]2O[C@H](CO)[C@@H](O)[C@H](OC(=O)CC(C)C)[C@H]2OC(=O)CC(C)C)[C@@H](OC(=O)CC(C)C)[C@@H]1OC(=O)CC(C)C | 6 | 66 | 16 | 53 | 18 | 94 | –
5 | CC(C)CC(=O)OC[C@H]1O[C@@](COC(=O)CC(C)C)(O[C@H]2O[C@H](COC(=O)CC(C)C)[C@@H](OC(=O)CC(C)C)C(OC(=O)CC(C)C)[C@H]2OC(=O)CC(C)C)[C@@H](OC(=O)CC(C)C)[C@@H]1OC(=O)CC(C)C (stereo partly specified) | 10 | 25 | 15 | 12 | 4 | 24 | –
6 | CC(C)CC(=O)O[C@@H]1[C@@H](OC(=O)CC(C)C)[C@@H](O[C@]2(CO)O[C@H](CO)[C@@H](OC(=O)CC(C)C)[C@@H]2OC(=O)CC(C)C)O[C@H](CO)[C@H]1OC(=O)CC(C)C | 9 | 98 | 8 | – | 65 | 97 | 92

From ChEMBL document CHEMBL1134962, “Facilely accessible multidrug resistance modulator derived from sucrose” (2002)
